In ChEMBL document CHEMBL1139738, “Pyridine-3-propanoic acids: Discovery of dual PPARalpha/gamma agonists as antidiabetic agents” (Bioorg Med Chem Lett, 2006):

Experiments:
Mus musculus [1] = assay: Reduction of plasma triglycerides in orally dosed db/db mouse at 0.03 mg/kg after 8 days relative to control; type: functional; parameters: scale not given: the % may be the effect or the level left; conditions: route oral
How it was run: (§1)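 Male db/db mice, 7 weeks old, with lean controls, given vehicle or compound by oral gavage once daily for 8 days. Plasma glucose, triglycerides, hematocrit and body weight measured before dosing on day −1 and 2 h post-dose on day 8. Percent change is expressed versus vehicle control, with significance at p < 0.05.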

[2] = target: T1, Peroxisome proliferator-activated receptor alpha (Homo sapiens) (UniProt Q07869); assay: Agonist activity at human PPAR alpha in a HepG2 cells by PPAR-GAL4 transactivation assay relative to GW-2331; type: functional, cell-based
T1 sequence (whole entry): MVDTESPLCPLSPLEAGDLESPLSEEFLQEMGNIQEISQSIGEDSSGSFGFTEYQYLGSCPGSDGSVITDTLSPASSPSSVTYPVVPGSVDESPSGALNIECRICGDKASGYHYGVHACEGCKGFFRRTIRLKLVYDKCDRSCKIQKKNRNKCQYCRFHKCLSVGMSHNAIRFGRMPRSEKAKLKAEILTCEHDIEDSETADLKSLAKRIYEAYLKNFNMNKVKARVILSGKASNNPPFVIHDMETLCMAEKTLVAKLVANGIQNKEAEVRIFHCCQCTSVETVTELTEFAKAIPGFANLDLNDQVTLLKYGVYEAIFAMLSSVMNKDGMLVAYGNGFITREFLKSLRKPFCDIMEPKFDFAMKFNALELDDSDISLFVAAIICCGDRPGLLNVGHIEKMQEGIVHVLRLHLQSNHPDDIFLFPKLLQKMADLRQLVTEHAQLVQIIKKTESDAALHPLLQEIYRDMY

[3] = target: T2, Peroxisome proliferator-activated receptor alpha (Homo sapiens, UniProt Q07869); assay: Displacement of radiolabeled GW-2331 from human PPAR alpha by SPA binding assay
T2 sequence (Q07869 whole entry): T1 sequence (whole entry)

Mus musculus [4] = assay: Reduction of plasma triglycerides in orally dosed db/db mouse at 1 mg/kg after 8 days relative to control; type: functional; parameters: scale not given: the % may be the effect or the level left; conditions: route oral; how it was run: as §1
Mus musculus [5] = assay: Reduction of plasma glucose in orally dosed db/db mouse at 0.03 mg/kg after 8 days relative to control; type: functional; parameters: scale not given: the % may be the effect or the level left; conditions: route oral; how it was run: as §1
[6] = target: T2, Peroxisome proliferator-activated receptor alpha; assay: Agonist activity at human PPAR alpha in a HepG2 cells by PPAR-GAL4 transactivation assay; type: functional, cell-based
Mus musculus [7] = assay: Reduction of plasma glucose in orally dosed db/db mouse at 1 mg/kg after 8 days relative to control; type: functional; parameters: scale not given: the % may be the effect or the level left; conditions: route oral; how it was run: as §1
Mus musculus [8] = assay: Reduction of hematocrit in orally dosed db/db mouse at 0.03 mg/kg after 8 days relative to control; type: functional; parameters: scale not given: the % may be the effect or the level left; conditions: route oral; how it was run: as §1
[9] = Half life in orally dosed Sprague-Dawley rat; type: ADME, organism-based; conditions: in vivo, po
How it was run: (§2)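 Pharmacokinetics in male Sprague–Dawley rats given iv and oral doses. Outputs are iv clearance (mL/min/kg), oral half-life, dose-normalized oral AUC (h μg/mL) and oral bioavailability (%).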

Mus musculus [10] = assay: Increase in body weight in orally dosed db/db mouse at 0.03 mg/kg after 8 days relative to control; type: functional; conditions: route oral; how it was run: as §1
[11] = Clearance in iv dosed Sprague-Dawley rat; type: ADME, organism-based; conditions: in vivo; how it was run: as §2
[12] = Oral bioavailability in Sprague-Dawley rat; type: ADME, organism-based; conditions: in vivo; how it was run: as §2
Mus musculus [13] = assay: Reduction of hematocrit in orally dosed db/db mouse at 1 mg/kg after 8 days relative to control; type: functional; parameters: scale not given: the % may be the effect or the level left; conditions: route oral; how it was run: as §1
Mus musculus [14] = assay: Increase in body weight in orally dosed db/db mouse at 1 mg/kg after 8 days relative to control; type: functional; conditions: route oral; how it was run: as §1
[15] = target: T3, Peroxisome proliferator-activated receptor gamma (Homo sapiens, UniProt P37231); assay: Displacement of radiolabeled darglitazone from human PPAR gamma by SPA binding assay
T3 sequence (P37231 whole entry): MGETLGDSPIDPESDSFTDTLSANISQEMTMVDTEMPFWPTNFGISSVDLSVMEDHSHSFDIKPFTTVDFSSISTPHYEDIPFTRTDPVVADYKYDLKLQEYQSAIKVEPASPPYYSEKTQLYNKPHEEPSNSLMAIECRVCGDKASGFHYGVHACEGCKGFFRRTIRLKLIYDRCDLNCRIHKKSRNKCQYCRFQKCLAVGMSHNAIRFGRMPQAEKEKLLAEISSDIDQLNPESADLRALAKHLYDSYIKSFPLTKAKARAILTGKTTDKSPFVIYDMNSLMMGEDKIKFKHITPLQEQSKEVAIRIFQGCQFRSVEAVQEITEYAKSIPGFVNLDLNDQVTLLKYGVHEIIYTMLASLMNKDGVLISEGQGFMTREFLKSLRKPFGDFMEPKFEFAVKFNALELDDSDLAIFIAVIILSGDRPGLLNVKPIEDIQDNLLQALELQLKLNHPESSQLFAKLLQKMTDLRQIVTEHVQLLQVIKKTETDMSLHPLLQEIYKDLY

[16] = target: T1, Peroxisome proliferator-activated receptor alpha (Homo sapiens); assay: Displacement of radiolabeled GW-2331 from human PPAR alpha by SPA assay at 11 uM
How it was run: (§3)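 Scintillation proximity assay on human PPARα using radiolabelled GW2331 as the displaced ligand, following published procedures. Single-concentration lines report percent displacement at the stated test concentration; Ki was determined for compounds with a full curve.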

[17] = target: T4, Peroxisome proliferator-activated receptor gamma (Homo sapiens) (UniProt P37231); assay: Displacement of radiolabeled darglitazone from human PPAR gamma at 100 uM by SPA assay
T4 sequence (whole entry): T3 sequence (P37231 whole entry)
How it was run: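 Scintillation proximity assay on human PPARγ using radiolabelled darglitazone as the displaced ligand, following published procedures. Single-concentration lines report percent displacement at the stated test concentration; Ki was determined for compounds with a full curve.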

[18] = target: T3, Peroxisome proliferator-activated receptor gamma; assay: Agonist activity at human PPAR gamma in a HepG2 cells by PPAR-GAL4 transactivation assay; type: functional, cell-based
[19] = target: T1, Peroxisome proliferator-activated receptor alpha (Homo sapiens); assay: Displacement of radiolabeled GW-2331 from human PPAR alpha by SPA assay at 100 uM; how it was run: as §3

Compound	%max [2]	Ki [3]	EC50 [6]	also measured
Cc1oc(-c2ccccc2)nc1CCOc1ccc(C[C@]2(C(=O)O)CCCO2)cn1	89%	32 nM	165 nM	Activity (Mus musculus [1]): 67%; Activity (Mus musculus [4]): 147%; Activity (Mus musculus [5]): 37%; Activity (Mus musculus [7]): 99%; Activity (Mus musculus [8]): 7.2%; half-life [9]: 4.7 h; Activity (Mus musculus [10]): 11.7%; clearance [11]: 2.5 mL/min/kg; bioavailability [12]: 59%; Activity (Mus musculus [13]): 8.7%; Activity (Mus musculus [14]): 15.7%
Cc1oc(-c2ccccc2)nc1CCCOc1ccc(CC2(C(=O)O)CCCO2)cn1 (stereo unspecified)		1840 nM		Ki [15]: 810 nM
Cc1oc(-c2ccccc2)nc1CCOc1ccc(CC2(C(=O)O)CCCCC2)cn1		8300 nM		
Cc1oc(-c2ccccc2)nc1CCOc1ccc(CC2(C(=O)O)CCOCC2)cn1				inhibition [16]: 2%; Activity [17]: 32%
CCOC(Cc1ccc(OCCc2nc(-c3ccccc3)oc2C)nc1)C(=O)O (stereo unspecified)	96%	43 nM	33 nM	
COc1cccc(-c2nc(CCOc3ccc(CC4(C(=O)O)CCCO4)cn3)c(C)o2)c1 (stereo unspecified)	104%	215 nM	90 nM	
Cc1oc(-c2ccccc2)nc1CCOc1ccc(CC2(C(=O)O)CCCO2)cn1 (stereo unspecified)	106%	78 nM	48 nM	
CN(CCOc1ccc(CC2SC(=O)NC2=O)cc1)c1ccccn1 (stereo unspecified)	6%			
COC(Cc1ccc(OCCc2nc(-c3ccccc3)oc2C)nc1)C(=O)O (stereo unspecified)	95%	180 nM	83 nM	
CCOC(CC)(Cc1ccc(OCCc2nc(-c3ccccc3)oc2C)nc1)C(=O)O (stereo unspecified)	64%	15100 nM	4670 nM	EC50 [18]: 2810 nM; Ki [15]: 14400 nM
Cc1oc(-c2ccccc2)nc1CCOc1ccc(CC2(C(=O)O)CCCCO2)cn1 (stereo unspecified)	96%	78 nM	228 nM	
Cc1oc(-c2ccccc2)nc1CCOc1ccc(CC(C)C(=O)O)cn1 (stereo unspecified)	93%	3000 nM	287 nM	
Cc1oc(-c2ccccc2)nc1CCOc1ccc(CC2(C(=O)O)CC2)cn1	39%		6150 nM	inhibition [19]: 44%
Cc1ccc(-c2nc(CCOc3ccc(CC4(C(=O)O)CCCO4)cn3)c(C)o2)cc1 (stereo unspecified)	84%	31 nM	23 nM	
Cc1oc(-c2ccc(C#N)cc2)nc1CCOc1ccc(CC2(C(=O)O)CCCO2)cn1 (stereo unspecified)	167%	314 nM	31 nM	EC50 [18]: 28 nM; Ki [15]: 334 nM
Cc1oc(-c2ccccc2)nc1CCOc1ccc(CC(C)(C)C(=O)O)cn1	112%	6800 nM	534 nM	

Compound	%max [2]	Ki [3]	EC50 [6]	also measured
Cc1oc(-c2ccc(Cl)cc2)nc1CCOc1ccc(CC2(C(=O)O)CCCO2)cn1 (stereo unspecified)	87%	14 nM	10 nM	
Cc1oc(-c2ccccc2)nc1CCOc1ccc(CC(CC(C)C)C(=O)O)cn1 (stereo unspecified)	98%	430 nM	1720 nM	EC50 [18]: 1650 nM; Ki [15]: 360 nM
Cc1oc(-c2ccccc2)nc1CCOc1ccc(CC(C(=O)O)C(C)(C)C)cn1 (stereo unspecified)		9400 nM		Ki [15]: 12000 nM
Cc1oc(-c2ccc(C(F)(F)F)cc2)nc1CCOc1ccc(CC2(C(=O)O)CCCO2)cn1 (stereo unspecified)	143%	21 nM	11 nM	
Cc1oc(-c2ccccc2)nc1CCOc1ccc(CC2(C(=O)O)CCOC2)cn1 (stereo unspecified)				inhibition [19]: 33%; Ki [15]: 17000 nM
Cc1oc(-c2cccc(Cl)c2)nc1CCOc1ccc(CC2(C(=O)O)CCCO2)cn1 (stereo unspecified)	117%	99 nM	46 nM	
Cc1oc(-c2ccccc2)nc1CCOc1ccc(CC(C(=O)O)C(C)C)cn1 (stereo unspecified)	93%	4100 nM	426 nM	
CCCC(Cc1ccc(OCCc2nc(-c3ccccc3)oc2C)nc1)C(=O)O (stereo unspecified)	92%	880 nM	770 nM	
Cc1cccc(-c2nc(CCOc3ccc(CC4(C(=O)O)CCCO4)cn3)c(C)o2)c1 (stereo unspecified)	86%	277 nM	134 nM	
COc1ccc(-c2nc(CCOc3ccc(CC4(C(=O)O)CCCO4)cn3)c(C)o2)cc1 (stereo unspecified)	96%	65 nM	486 nM	
COC(C)(Cc1ccc(OCCc2nc(-c3ccccc3)oc2C)nc1)C(=O)O (stereo unspecified)	106%	330 nM	144 nM	
Cc1oc(-c2cccc(C(F)(F)F)c2)nc1CCOc1ccc(CC2(C(=O)O)CCCO2)cn1 (stereo unspecified)	81%	100 nM	8 nM	
Cc1oc(-c2ccccc2)nc1CCOc1ccc(CC2(C(=O)O)CCC2)cn1	94%	633 nM	238 nM	EC50 [18]: 125 nM; Ki [15]: 394 nM
CCC(Cc1ccc(OCCc2nc(-c3ccccc3)oc2C)nc1)C(=O)O (stereo unspecified)	106%	1300 nM	150 nM	
COC(Cc1ccc(OCCc2ccc(Oc3cccc(Cl)c3)cc2C)nc1)C(=O)O (stereo unspecified)	100%	13 nM	133 nM	EC50 [18]: 50 nM; Ki [15]: 15 nM
